Assay outcomes from PubChem BioAssay.
ERa SRC1 pot: ER-alpha (human) coactivator binding potentiation; coactivator binding (% of control), % at 25.6 µM; TR-FRET ERalpha-LBD/SRC-Cy5 coactivator binding, 2 h; 100 = basal binding, no effect; P03372; actives 1.3% (n = 86,000); AID 639; in the data active means activity above about 200%;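 further: binding measured in presence of low estradiol as agonist stimulus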
sEH inh: blocks human soluble epoxide hydrolase activity | P34913 | recombinant human sEH enzymatic activity assay | inhibition, % at 2 µM | actives 0.34% (n = 91,000); in the data active means inhibition above about 80%
ERa SRC1 inh: ER-alpha (human) coactivator binding inhibition; TR-FRET ER-alpha LBD / SRC-1 peptide, estradiol-bound; AID 629; inhibition, % at 25.6 µM; actives 1.7% (n = 86,000); P03372; in the data active means inhibition above about 50%
ERb coact inh: blocks coactivator binding to human estrogen receptor beta | TR-FRET ER-beta LBD / SRC1-Cy5 peptide binding; receptor agonist-loaded with 1 µM estradiol | inhibition, % at 25.6 µM | actives 1.3% (n = 86,000) | Q92731;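 active means compounds whose percent inhibition of the receptor-coactivator binding signal exceeds about 50% in the single-dose screen, limit read from the data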
Target sequence (Q92731 whole entry, looked up, the tested form may be a part): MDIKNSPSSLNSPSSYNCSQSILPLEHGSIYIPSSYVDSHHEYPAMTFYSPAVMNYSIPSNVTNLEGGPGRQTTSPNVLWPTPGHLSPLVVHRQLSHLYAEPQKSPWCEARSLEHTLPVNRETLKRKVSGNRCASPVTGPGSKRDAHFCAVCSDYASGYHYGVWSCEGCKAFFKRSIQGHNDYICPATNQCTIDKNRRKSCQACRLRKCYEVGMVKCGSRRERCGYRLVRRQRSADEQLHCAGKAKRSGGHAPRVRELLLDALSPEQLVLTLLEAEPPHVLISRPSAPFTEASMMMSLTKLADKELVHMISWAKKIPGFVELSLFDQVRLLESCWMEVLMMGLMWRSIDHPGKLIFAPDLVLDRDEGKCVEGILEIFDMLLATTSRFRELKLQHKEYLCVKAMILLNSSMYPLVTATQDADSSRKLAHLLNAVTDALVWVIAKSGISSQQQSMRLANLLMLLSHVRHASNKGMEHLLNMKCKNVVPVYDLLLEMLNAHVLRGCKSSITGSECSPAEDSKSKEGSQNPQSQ
sEH act: activators of human soluble epoxide hydrolase | P34913 | purified human sEH enzymatic activity, activator screen | activation, % at 2 µM | actives 0.04% (n = 91,000); in the data active means activation above about 37%
Rev-RRE block: inhibitors of HIV-1 Rev-RRE RNA interaction; P05866; Rev peptide-RRE RNA binding, FRET; inhibition, % at 8 µM; actives 0.79% (n = 97,000); AID 704;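 active means inhibition above the screen-wide mean plus 3 SD, cut at about 35% in these data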
Target sequence (P05866 whole entry, looked up): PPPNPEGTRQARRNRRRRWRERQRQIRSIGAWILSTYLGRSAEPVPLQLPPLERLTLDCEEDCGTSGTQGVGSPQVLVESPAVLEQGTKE
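assay system = Cy5-tagged RRE RNA duplex with fluorescein-tagged Rev peptide | incubation = 5 + 15 min at 25 °C | also added = labelled Rev peptide | measure = % inhibition of FRET ratio versus controls | benchmarks = DMSO wells as 0% and neomycin B wells as 100% inhibition | measured by = FRET fluorescence readout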
Of the large screens only hits and unclear results are named; the others gave an inactive call; [ ] = dose if it differs, or a comment. In the library only some 3.5% were active in any assay of this set; here they are far more common.

CCOc1ccc2[nH]c(=O)c(CN(Cc3nnnn3Cc3ccco3)C3CCCCC3)cc2c1	Rev-RRE block 60.1
COCCn1nnnc1CN(Cc1cc2cc(OC)c(OC)cc2[nH]c1=O)C1CCCC1	none
Cc1ccc(-n2nc3ccc(NC(=O)c4ccc5c(c4)OCO5)cc3n2)cc1	ERa SRC1 inh 88[fluorescence artefact?], ERb coact inh 66[fluorescence artefact?]
CN1CCN(S(=O)(=O)c2ccc(NC(=O)C(C)(C)C)cc2)CC1	none
CCCn1c(CCc2ccccc2)nnc1SCC(=O)N1CCCC1	none
Cc1ccc(-n2nc3ccc(NC(=O)c4ccco4)cc3n2)cc1	ERa SRC1 inh 71[fluorescence artefact?]
COC(=O)CCC(=O)NNC(=O)c1cccc(Cl)c1	none (no result: ERa SRC1 pot, ERa SRC1 inh, ERb coact inh)
C=CCn1c(SCC(=O)Nc2cccc(OC)c2)nnc1-c1cccnc1	ERa SRC1 pot 226
O=C(CCCCCn1c(=S)[nH]c2ccc(Br)cc2c1=O)NCC1CCCO1 (configuration not stated)	ERa SRC1 inh 52[fluorescence artefact?]
C=CCn1c(SCC(=O)Nc2ccc(C(=O)OC(C)C)cc2)nnc1-c1cccs1	ERa SRC1 pot 825[fluorescence artefact?] (no result: sEH inh, sEH act, Rev-RRE block)
Cc1ccc(C)c(C(=O)c2c(C)nc3sccn23)c1	none
COc1ccc(S(=O)(=O)Cc2ccc(C(=O)N3CCN(Cc4ccccc4)CC3)o2)cc1	none (no result: sEH inh, sEH act, Rev-RRE block)
CCn1c(NN)nc2sc3c(c2c1=O)CCC3	ERb coact inh 52
Clc1ccc(C2=CC(c3ccco3)n3ncnc3N2)cc1 (configuration not stated)	Rev-RRE block 122[fluorescence artefact?]
CCOC(=O)c1sc(Nc2ccccc2)nc1C	none
CC(=O)NC(C)C(=O)OCC(=O)Nc1ccc(Br)cc1 (configuration not stated)	ERa SRC1 inh 78
COc1ccc(CCNC(=O)c2cc(-c3ccccc3OC)on2)cc1OC	ERa SRC1 pot 235.7[fluorescence artefact?]
O=c1c2c3nc4ccccc4nc3n(-c3ccc4c(c3)OCCO4)c2ncn1CC1CCCO1 (configuration not stated)	ERa SRC1 inh 69 (no result: sEH inh, sEH act, Rev-RRE block)
O=S(=O)(O)c1nc2ccccc2n1Cc1ccccc1	ERb coact inh 62.9
Cc1ccc(CC(=O)NCc2ccc3c(c2)OCO3)cc1	none
CCOC(=O)C1C(=O)NC(SCC(=O)Nc2nccs2)=C(C#N)C1c1ccccc1OCC (configuration not stated)	none
COc1ccc(-c2ccc(-c3noc(-c4cccc(OC)c4)n3)c(OC)n2)cc1	none (no result: ERa SRC1 pot, sEH inh, ERa SRC1 inh, ERb coact inh, sEH act)
COc1ccc(-c2csc(NC(=O)c3cc(C)on3)c2C#N)cc1OC	ERa SRC1 pot 263.9
CNS(=O)(=O)c1ccc(NC(=O)C(CCSC)NC(N)=O)cc1 (configuration not stated)	none
CCOC(=O)CNC(=O)CSc1ncnc2c1cnn2-c1ccc(Cl)cc1	ERa SRC1 pot 205.8
COc1cc(NC(=O)Cc2ccc(Cl)cc2)ccc1NC(=O)c1ccco1	none
COc1ccc(-c2ccc(-c3noc(-c4ccccc4OC)n3)c(OC)n2)cc1	ERa SRC1 pot 231.1
Cc1csc2nc(CNS(=O)(=O)c3ccc4c(c3)OCCO4)cn12	none
CCOC(=O)c1cnc(SCC(=O)Nc2nnc(CC)s2)nc1N	ERa SRC1 pot 235.2
Cc1ccc(-c2nn3c(-c4ccco4)nnc3c3ccccc23)cc1S(=O)(=O)NCC1CCCO1 (configuration not stated)	ERa SRC1 pot 218.3, ERa SRC1 inh 55.4[fluorescence artefact?]
O=C1S/C(=C/c2ccc(N3CCOCC3)o2)C(=O)N1Cc1c(F)cccc1Cl	Rev-RRE block 126[fluorescence artefact?]
CC1=C(C)CC(C(=O)c2ccc(C)cc2)C(C(=O)O)C1 (configuration not stated)	none
O=C(Cc1cccs1)Nc1ccc(S(=O)(=O)N2CCCCC2)cc1	ERa SRC1 inh 96[fluorescence artefact?], ERb coact inh 84
CCOC(=O)CSc1nc(N)c(C#N)c(-c2ccc(OC)cc2)c1C#N	ERa SRC1 pot 258[fluorescence artefact?] (no result: sEH inh, sEH act)
Cc1cc(C(=O)O)ccc1-n1c(C)ccc1C	ERa SRC1 inh 57
N=C1/C(=C\c2ccc(SCc3ccco3)o2)C(=O)N=C2SC=NN12	Rev-RRE block 59 (no result: ERa SRC1 pot, ERa SRC1 inh, ERb coact inh)
CCn1c2ccccc2c2cc(/C(C)=N/O)ccc21	none (no result: ERa SRC1 pot, ERa SRC1 inh, ERb coact inh)
Cc1cc(OC(=O)c2ccco2)c2c(C)cc(=O)oc2c1	ERa SRC1 pot 272
CCOc1ccc(-c2nc(CSc3nnc(N)s3)cs2)cc1	none (no result: ERa SRC1 pot, ERa SRC1 inh, ERb coact inh)
O=C(COc1cccc(C(F)(F)F)c1)NCCCN1CCCC1=O	none
Cn1c(C(=O)OC(C(=O)NC2CCCC2)c2ccncc2)cc2sccc21 (configuration not stated)	none
CC(c1ccccn1)N(CCN(C)C)C(=S)Nc1cccc(F)c1 (configuration not stated)	none
COC(=O)c1c(C(C)=O)cnc2ccc(Br)cc12	none
Cc1ccc(S(=O)(=O)Cc2ccc(C(=O)N3CCc4ccccc4C3)o2)cc1	ERa SRC1 inh 78[fluorescence artefact?], ERb coact inh 76
COc1ccc(Nc2nnc(SCc3cc([N+](=O)[O-])cc4c3OCOC4)s2)cc1	none (no result: ERa SRC1 pot, ERa SRC1 inh, ERb coact inh)
CC(NC(=O)CSc1nnc(CC(=O)Nc2ccc(Cl)c(Cl)c2)n1C)c1ccccc1 (configuration not stated)	none
Cc1ccccc1-n1c(=O)/c(=C\c2ccco2)s/c1=C(/C#N)C(=O)Nc1ccccc1	none
CCOC(=O)C1NC(=O)CC1c1ccccc1 (configuration not stated)	none
O=P(CCN1CCCCC1)(c1ccccc1)c1ccccc1	none
CCOC(=O)c1cnn(-c2ccccc2)c1N	none
CC(=O)N1CCN=C1SCc1cccc(C(F)(F)F)c1	none
CCCCOc1ccc(-c2c(C#N)c(N)nc(SCC(N)=O)c2C#N)cc1	ERa SRC1 pot 271[fluorescence artefact?]
Cc1nc2c(C(=O)N3CCCC3)c[nH]n2c(=O)c1Cc1ccc(F)cc1Cl	none (no result: sEH inh, sEH act, Rev-RRE block)
CC(C)(C)NC(=S)Nc1ccc(Nc2ccccc2)cc1	none
CSc1nnc(-c2ccccc2)n1N	none (no result: ERa SRC1 pot, sEH inh, ERa SRC1 inh, ERb coact inh, sEH act)
COc1ccc(OC)c(-c2cc(C(=O)Nc3cc(C)on3)no2)c1	ERa SRC1 pot 245.2[fluorescence artefact?]
COc1ccc(CCNC(=S)Nc2cccc(C)c2C)cc1	none
Cc1noc(C)c1C(=O)OC(C(=O)NC1CCCC1)c1ccc(F)cc1 (configuration not stated)	none
CC1CCCN(C(=O)Nc2cccc(NC(=O)N3CCCC(C)C3C)c2)C1C (configuration not stated)	none
COc1ccc(C(=O)Cn2nnc(-c3cccs3)n2)cc1	ERb coact inh 78[fluorescence artefact?]
N#Cc1c2c(c(NCc3ccco3)n3c1nc1ccccc13)CCC2	none
COC(=O)C1=C(CSc2nc3c(cc2C#N)CN(C)CC3)OC(N)=C(C#N)C1c1ccc(F)cc1 (configuration not stated)	Rev-RRE block 65
CCOC(=O)c1c(Nc2nc(C)c(C(=O)NC)s2)sc(C)c1C	ERa SRC1 inh 69
O=C(NCCc1ccccc1)c1ccc2nc(-c3ccco3)c(-c3ccco3)nc2c1	ERa SRC1 inh 86[fluorescence artefact?], ERb coact inh 88[fluorescence artefact?]
CC1=NN2C(=N)/C(=C\c3ccc(SCc4ccccc4)o3)C(=O)N=C2S1	none
O=C(CCN1C(=O)c2ccccc2C1=O)Nc1ccc(F)cc1F	none (no result: sEH inh, sEH act, Rev-RRE block)
